Results: ChEMBL document CHEMBL2375300, “New potent calcimimetics: II. Discovery of benzothiazole trisubstituted ureas” (Bioorg Med Chem Lett, 2013)
Activity calls are given as the source filed them. No cut-off for these calls is given here.

What was measured:
[1] = biological target: T1, Extracellular calcium-sensing receptor (Homo sapiens, UniProt P41180); test: Positive allosteric modulation of human CaSR expressed in CHO cells assessed as increase in intracellular calcium level after 5 hrs by luciferase reporter gene assay; assay type: functional, cell-based
T1 sequence (P41180 whole entry): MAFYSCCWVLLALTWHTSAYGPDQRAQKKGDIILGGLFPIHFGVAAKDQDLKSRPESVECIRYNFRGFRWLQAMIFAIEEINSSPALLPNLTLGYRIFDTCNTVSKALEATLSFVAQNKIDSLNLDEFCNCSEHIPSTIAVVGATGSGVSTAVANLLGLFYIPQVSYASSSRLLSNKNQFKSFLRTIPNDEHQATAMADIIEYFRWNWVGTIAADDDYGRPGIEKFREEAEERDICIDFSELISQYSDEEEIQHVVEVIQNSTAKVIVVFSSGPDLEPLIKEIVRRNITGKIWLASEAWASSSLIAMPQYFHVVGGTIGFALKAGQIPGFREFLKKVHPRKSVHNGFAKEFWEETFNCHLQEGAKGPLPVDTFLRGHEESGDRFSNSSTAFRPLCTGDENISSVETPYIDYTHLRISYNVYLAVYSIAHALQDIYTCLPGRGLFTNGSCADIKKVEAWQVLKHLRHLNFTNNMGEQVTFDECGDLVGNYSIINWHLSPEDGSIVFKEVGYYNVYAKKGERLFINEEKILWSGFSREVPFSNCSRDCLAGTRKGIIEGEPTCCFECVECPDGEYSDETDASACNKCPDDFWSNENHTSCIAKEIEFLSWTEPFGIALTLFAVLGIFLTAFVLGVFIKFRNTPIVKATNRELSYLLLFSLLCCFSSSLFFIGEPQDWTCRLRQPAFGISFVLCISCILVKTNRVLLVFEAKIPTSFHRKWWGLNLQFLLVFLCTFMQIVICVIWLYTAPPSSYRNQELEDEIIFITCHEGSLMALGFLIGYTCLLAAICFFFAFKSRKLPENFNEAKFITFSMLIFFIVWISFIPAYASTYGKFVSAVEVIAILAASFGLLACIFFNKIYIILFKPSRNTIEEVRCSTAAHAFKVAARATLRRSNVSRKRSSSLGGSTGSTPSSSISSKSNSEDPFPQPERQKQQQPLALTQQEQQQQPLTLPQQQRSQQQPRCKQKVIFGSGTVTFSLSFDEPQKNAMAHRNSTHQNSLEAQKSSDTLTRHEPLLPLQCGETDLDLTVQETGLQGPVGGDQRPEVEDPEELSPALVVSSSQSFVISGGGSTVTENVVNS
How it was run: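 CHO cells stably transfected with human CaSR and a luciferase reporter (clone ET8-5-5) were seeded at 50K/well, grown 24 h, then serum-starved overnight. Cells were exposed for 5 h at 37 °C to compound dilutions crossed with a CaCl2 range, in HEPES pH 7.4 buffer with 0.3 mM CaCl2 baseline. Luminescence was read. EC50 was taken at 2 mM calcium, n ≥ 1.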

[2] = tested on: Rattus norvegicus; test: Antihyperparathyroidism activity in Sprague-Dawley rat chronic renal failure model assessed as increase in serum phosphorus level at 10 mg/kg, po after 24 hrs; assay type: functional, organism-based; design: dose 10 mg/kg
How it was run: (§1)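 One week later each received one oral gavage of 10 mg/kg in 0.5% methylcellulose (5 mL/kg), or vehicle alone. Rats were fasted 24 h before decapitation at 2, 6 or 24 h. Serum PTH was measured by rat IRMA, and Ca and P by chemistry analyzer. n = 9–12, ANOVA/t-test against CRF vehicle.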

[3] = biological target: T2, Extracellular calcium-sensing receptor (Homo sapiens) (UniProt P41180); test: Ratio of R-568 EC50 to compound EC50 for positive allosteric modulation of human CaSR
T2 sequence (whole entry): T1 sequence (P41180 whole entry)

[4] = tested on: Salmonella typhimurium; test: Genotoxicity in Salmonella typhimurium at 10 uM by Ames test; assay type: toxicity, organism-based; conditions: salmonella enterica subsp. enterica serovar typhimurium
[5] = biological target: Voltage-gated inwardly rectifying potassium channel KCNH2 (Homo sapiens, UniProt Q12809); test: Inhibition of human ERG at 10 uM
Voltage-gated inwardly rectifying potassium channel KCNH2, sequence (Q12809 whole entry): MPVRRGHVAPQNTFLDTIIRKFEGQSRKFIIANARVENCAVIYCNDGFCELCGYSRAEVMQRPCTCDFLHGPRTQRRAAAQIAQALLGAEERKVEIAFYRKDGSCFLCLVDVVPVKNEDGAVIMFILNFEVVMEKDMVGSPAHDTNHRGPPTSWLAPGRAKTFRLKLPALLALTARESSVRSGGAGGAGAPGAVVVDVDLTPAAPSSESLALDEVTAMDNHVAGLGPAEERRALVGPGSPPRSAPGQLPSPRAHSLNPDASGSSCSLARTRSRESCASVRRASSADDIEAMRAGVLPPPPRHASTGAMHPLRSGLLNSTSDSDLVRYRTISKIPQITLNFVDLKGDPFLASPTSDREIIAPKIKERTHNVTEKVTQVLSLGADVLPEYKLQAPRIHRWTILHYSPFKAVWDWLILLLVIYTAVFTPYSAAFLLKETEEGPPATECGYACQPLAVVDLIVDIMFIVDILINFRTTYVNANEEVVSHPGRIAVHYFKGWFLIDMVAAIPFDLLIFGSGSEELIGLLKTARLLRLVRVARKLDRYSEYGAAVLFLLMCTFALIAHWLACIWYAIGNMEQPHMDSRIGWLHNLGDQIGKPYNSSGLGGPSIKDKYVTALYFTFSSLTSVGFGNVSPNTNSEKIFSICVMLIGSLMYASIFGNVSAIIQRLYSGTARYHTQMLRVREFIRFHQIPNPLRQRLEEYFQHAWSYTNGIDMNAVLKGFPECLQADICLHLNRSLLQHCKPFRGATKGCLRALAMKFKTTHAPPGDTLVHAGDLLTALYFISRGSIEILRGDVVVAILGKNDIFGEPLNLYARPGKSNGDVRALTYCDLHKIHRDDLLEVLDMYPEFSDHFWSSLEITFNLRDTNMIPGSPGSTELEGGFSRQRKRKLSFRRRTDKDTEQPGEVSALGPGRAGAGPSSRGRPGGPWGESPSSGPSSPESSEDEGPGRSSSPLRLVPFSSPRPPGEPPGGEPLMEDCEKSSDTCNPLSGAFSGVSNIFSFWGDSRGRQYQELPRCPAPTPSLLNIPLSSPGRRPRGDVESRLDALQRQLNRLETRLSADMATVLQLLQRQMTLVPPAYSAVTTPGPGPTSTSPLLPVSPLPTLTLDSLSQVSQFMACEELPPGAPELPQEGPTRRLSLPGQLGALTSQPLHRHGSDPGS

[6] = Metabolic stability in intestinal fluid (unknown origin) at pH 2 to 12; assay type: ADME; conditions: simulated gi fluid
[7] = tested on: Rattus norvegicus; test: Toxicity in Sprague-Dawley rat chronic renal failure model assessed as decrease in serum calcium level at 10 mg/kg/day, po administered for 2 months measured 24 hrs post last dose relative to vehicle-treated control; assay type: organism-based; design: route oral; conditions: in vivo
How it was run: (§2)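 Male Sprague–Dawley rats with 5/6 nephrectomy were dosed orally once daily at 10 or 30 mg/kg/day in 0.5% methylcellulose (5 mL/kg), or given vehicle. Dosing ran about 2 months, starting after a post-surgery untreated period. Rats were fasted and killed by decapitation 24 h after the last dose. Serum PTH was measured by rat IRMA and Ca by chemistry analyzer. n = 6–10, compared with CRF vehicle.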

[8] = tested on: Rattus norvegicus; test: Toxicity in Sprague-Dawley rat chronic renal failure model assessed as decrease in serum calcium level at 10 mg/kg/day, po administered for 2 months measured 24 hrs post last dose (reference value: 4%); assay type: organism-based; design: route oral; scale not given: the % may be the effect or the level left; conditions: in vivo, 30 mg/kg, in the assay text read “at 30 mg/kg/day” for “at 10 mg/kg/day”; how it was run: as §2
[9] = tested on: Rattus norvegicus; test: Clearance in Sprague-Dawley rat at 0.3 mg/kg, iv; assay type: ADME, organism-based; design: dose 0.3 mg/kg, route intravenous; conditions: in vivo
[10] = tested on: Rattus norvegicus; test: Toxicity in Sprague-Dawley rat chronic renal failure model assessed as mortality at 10 to 30 mg/kg/day, po administered for 2 months measured 24 hrs post last dose; assay type: organism-based; design: route oral; conditions: in vivo
How it was run: (§3)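 After an untreated interval, they were gavaged once daily with the dihydrochloride salt in 0.5% methylcellulose, or with vehicle at 5 mL/kg. Mortality and side effects were monitored during treatment. Rats were fasted 24 h, then decapitated, and the aorta was examined histologically for calcification.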

[11] = tested on: Rattus norvegicus; test: Toxicity in Sprague-Dawley rat chronic renal failure model assessed as side effects at 10 to 30 mg/kg/day, po administered for 2 months measured 24 hrs post last dose; assay type: organism-based; design: route oral; conditions: in vivo; how it was run: as §3
[12] = Clearance in Sprague-Dawley rat chronic renal failure model at 0.3 mg/kg, iv; assay type: ADME, organism-based; design: dose 0.3 mg/kg, route intravenous; conditions: in vivo
How it was run: (§4)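 Single intravenous dose of 0.3 mg/kg given to chronic renal failure rats. AUC, Cmax, clearance, volume of distribution and half-life were derived from the plasma exposure.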

[13] = tested on: Rattus norvegicus; test: Antihyperparathyroidism activity in Sprague-Dawley rat chronic renal failure model assessed as […] at 10 mg/kg/day, po administered for 2 months measured 24 hrs post last dose relative to vehicle-treated control; assay type: functional; how it was run: as §2
[14] = tested on: Rattus norvegicus; test: Antihyperparathyroidism activity in Sprague-Dawley rat chronic renal failure model assessed as decrease in serum PTH level at 10 mg/kg, po after 24 hrs relative to vehicle-treated control; assay type: functional; design: scale not given: the % may be the effect or the level left; how it was run: as §1
[15] = tested on: Rattus norvegicus; test: Antihyperparathyroidism activity in Sprague-Dawley rat chronic renal failure model assessed as […] at 30 mg/kg/day, po administered for 2 months measured 24 hrs post last dose relative to vehicle-treated control; assay type: functional; how it was run: as §2
[16] = tested on: Rattus norvegicus; test: Toxicity in Sprague-Dawley rat chronic renal failure model assessed as aortic calcification at 10 to 30 mg/kg/day, po administered for 2 months measured 24 hrs post last dose by histological analysis; assay type: organism-based, Aorta; design: route oral; conditions: in vivo; how it was run: as §3
[17] = Aqueous solubility of the compound at pH 2; assay type: physicochemical
How it was run: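 Aqueous solubility measured at pH 2.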

[18] = Metabolic stability in serum (unknown origin) at pH 2 to 12; assay type: ADME
[19] = AUC in Sprague-Dawley rat chronic renal failure model at 0.3 mg/kg, iv; assay type: ADME, organism-based; design: dose 0.3 mg/kg, route intravenous; conditions: in vivo; how it was run: as §4
[20] = Half life in Sprague-Dawley rat chronic renal failure model at 0.3 mg/kg, iv; assay type: ADME, organism-based; design: dose 0.3 mg/kg, route intravenous; conditions: in vivo; how it was run: as §4
[21] = Volume of distribution in Sprague-Dawley rat chronic renal failure model at 0.3 mg/kg, iv; assay type: ADME, organism-based; design: dose 0.3 mg/kg, route intravenous; conditions: in vivo; how it was run: as §4
[22] = tested on: Rattus norvegicus; test: Toxicity in Sprague-Dawley rat chronic renal failure model assessed as decrease in serum calcium level at 10 mg/kg, po after 24 hrs; assay type: organism-based; design: dose 10 mg/kg, route oral; conditions: in vivo; how it was run: as §1
[23] = tested on: Rattus norvegicus; test: Antihyperparathyroidism activity in Sprague-Dawley rat chronic renal failure model assessed as decrease in serum PTH level at 10 mg/kg, po after 6 hrs relative to vehicle-treated control; assay type: functional; design: scale not given: the % may be the effect or the level left; how it was run: as §1
[24] = Cmax in Sprague-Dawley rat chronic renal failure model at 0.3 mg/kg, iv; assay type: ADME, organism-based; design: dose 0.3 mg/kg, route intravenous; conditions: in vivo; how it was run: as §4
[25] = tested on: Rattus norvegicus; test: Antihyperparathyroidism activity in Sprague-Dawley rat chronic renal failure model assessed as decrease in serum PTH level at 10 mg/kg, po after 2 hrs relative to vehicle-treated control; assay type: functional; design: scale not given: the % may be the effect or the level left; how it was run: as §1

Compound	EC50 [1] [nM]	further results
Cc1noc(NC(=O)N(CCC(c2ccccc2)c2ccccc2)CCN2CCOCC2)c1C	1700	
O=C(Nc1nc2ccc(Cl)cc2s1)N(CCC(c1ccccc1)c1ccccc1)CCN1CCOCC1	60	
CS(=O)(=O)Nc1ccc2nc(NC(=O)N(CCC(c3ccccc3)c3ccccc3)CCN3CCOCC3)sc2c1	30	
COc1ccc2nc(NC(=O)N(CCC(c3ccccc3)c3ccccc3)CCN3CCOCC3)sc2c1	40	
O=C(Nc1nc2c(Cl)cccc2s1)N(CCC(c1ccccc1)c1ccccc1)CCN1CCOCC1	20	
O=C(Nc1nc2ccccc2n1Cc1ccccc1)N(CCC(c1ccccc1)c1ccccc1)CCN1CCOCC1	300	
O=C(Nc1cnccn1)N(CCC(c1ccccc1)c1ccccc1)CCN1CCOCC1	450	
COc1cccc2sc(NC(=O)N(CCC(c3ccccc3)c3ccccc3)CCN3CCOCC3)nc12	30	
O=C(Nc1nc2ccc(CO)cc2s1)N(CCC(c1ccccc1)c1ccccc1)CCN1CCOCC1	80	
O=C(Nc1nc2ccccc2[nH]1)N(CCC(c1ccccc1)c1ccccc1)CCN1CCOCC1	60	
Cn1c(NC(=O)N(CCC(c2ccccc2)c2ccccc2)CCN2CCOCC2)nc2ccccc21	150	
O=C(O)c1ccc2nc(NC(=O)N(CCC(c3ccccc3)c3ccccc3)CCN3CCOCC3)sc2c1	100	
Cc1cc(C)nc(NC(=O)N(CCC(c2ccccc2)c2ccccc2)CCN2CCOCC2)c1	80	
CS(=O)(=O)c1ccc2nc(NC(=O)N(CCC(c3ccccc3)c3ccccc3)CCN3CCOCC3)sc2c1	80	
O=C(Nc1nc2ccccc2s1)N(CCC(c1ccccc1)c1ccccc1)CCN1CCOCC1 [listing 1 of 2 here]		Activity [2]: Active; Ratio EC50 [3]: 4
O=C(Nc1cccnc1)N(CCC(c1ccccc1)c1ccccc1)CCN1CCOCC1	1000	

Compound	EC50 [1] [nM]	further results
O=C(Nc1nc2ccc(OC(F)(F)F)cc2s1)N(CCC(c1ccccc1)c1ccccc1)CCN1CCOCC1	90	
COc1cc(C)nc(NC(=O)N(CCC(c2ccccc2)c2ccccc2)CCN2CCOCC2)n1	400	
O=C(Nc1nc2ccccc2s1)N(CCC(c1ccccc1)c1ccccc1)CCN1CCOCC1 [listing 2 of 2 here]	20	Activity [4]: Non-toxic; inhibition (INH) [5]: Active
Cc1cc(NC(=O)N(CCC(c2ccccc2)c2ccccc2)CCN2CCOCC2)no1	200	
Cc1cccc2sc(NC(=O)N(CCC(c3ccccc3)c3ccccc3)CCN3CCOCC3)nc12	600	
O=C(Nc1nccs1)N(CCC(c1ccccc1)c1ccccc1)CCN1CCOCC1	300	
CCOc1ccc2nc(NC(=O)N(CCC(c3ccccc3)c3ccccc3)CCN3CCOCC3)sc2c1	1000	
CS(=O)(=O)Nc1ccc2sc(NC(=O)N(CCC(c3ccccc3)c3ccccc3)CCN3CCOCC3)nc2c1	30	
CCOC(=O)c1ccc2nc(NC(=O)N(CCC(c3ccccc3)c3ccccc3)CCN3CCOCC3)sc2c1	200	
O=C(Nc1nccc(-c2nccs2)n1)N(CCC(c1ccccc1)c1ccccc1)CCN1CCOCC1	200	
O=C(Nc1nc2ccc(F)cc2s1)N(CCC(c1ccccc1)c1ccccc1)CCN1CCOCC1	200	
Cc1ccc2nc(NC(=O)N(CCC(c3ccccc3)c3ccccc3)CCN3CCOCC3)sc2c1	30	
COC(=O)c1sccc1NC(=O)N(CCC(c1ccccc1)c1ccccc1)CCN1CCOCC1	400	
CN(C)CCNC(=O)c1ccc2nc(NC(=O)N(CCC(c3ccccc3)c3ccccc3)CCN3CCOCC3)sc2c1	200	
Cl.Cl.O=C(Nc1nc2ccccc2s1)N(CCC(c1ccccc1)c1ccccc1)CCN1CCOCC1		Stability [6]: Stable; Activity [7]: Non-toxic; Activity [8]: 9%; clearance [9]: 82.7 mL/min/kg; Activity [10]: Non-toxic; Activity [11]: Non-toxic; clearance [12]: 30.8 mL/min/kg; Activity [13]: -76%; Activity [14]: -49%; Activity [15]: -88%; Activity [16]: Non-toxic; solubility [17]: 300 µg/mL; Stability [18]: Stable; AUC [19]: 162 ng·h/mL; half-life [20]: 6.73 h; Vd [21]: 5.17 L/kg; Activity [22]: Non-toxic; Activity [23]: -75%; Cmax [24]: 546 ng/mL; Activity [25]: 95%
O=C(Nc1nc2cc(Cl)ccc2o1)N(CCC(c1ccccc1)c1ccccc1)CCN1CCOCC1	80	
